The values below come from ChEMBL document CHEMBL1153433, “Design and synthesis of 2-amino-4-methylpyridine analogues as inhibitors for inducible nitric oxide synthase and in vivo evaluation of [18F]6-(2-fluoropropyl)-4-methyl-pyridin-2-amine as a potential PET tracer for inducible nitric oxide synthase” (J Med Chem, 2009).

The data set in a line: Metabolic stability in Sprague-Dawley rat plasma assessed as parent compound remaining at 400 uCi, iv after 30 mins by HPLC. The following applies: read-out: Stability. Type of data set: ADME, organism-based. The method in brief:
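Anesthetized male Sprague-Dawley rat given 400 μCi [18F]tracer in 10% ethanol/saline i.v. via tail vein. Blood drawn by cardiac puncture at 5 and 30 min. Plasma separated by centrifugation, treated with 3 equivalents of acetonitrile and centrifuged; supernatant filtered and analysed by HPLC. Samples kept on ice.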

In the case of `Cc1cc(N)nc(CC(C)[18F])c1` (stereo unspecified), the remaining at 0.5 h came out at 20.2%.
